EBI2 antag: blocks human EBI2 receptor beta-arrestin signaling | P32249 | EBI2 beta-arrestin recruitment, luminescence, 7a,25-OHC stimulated | inhibition, % at 5 µM | 360,000 tested, 0.81% active; in the data active = inhibition above about 38%;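 note: enzyme fragment complementation signal reports receptor beta-arrestin coupling in cells; 0% = agonist plus DMSO wells and 100% = wells without agonist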
Target sequence (P32249 whole entry, looked up, the tested form may be a part): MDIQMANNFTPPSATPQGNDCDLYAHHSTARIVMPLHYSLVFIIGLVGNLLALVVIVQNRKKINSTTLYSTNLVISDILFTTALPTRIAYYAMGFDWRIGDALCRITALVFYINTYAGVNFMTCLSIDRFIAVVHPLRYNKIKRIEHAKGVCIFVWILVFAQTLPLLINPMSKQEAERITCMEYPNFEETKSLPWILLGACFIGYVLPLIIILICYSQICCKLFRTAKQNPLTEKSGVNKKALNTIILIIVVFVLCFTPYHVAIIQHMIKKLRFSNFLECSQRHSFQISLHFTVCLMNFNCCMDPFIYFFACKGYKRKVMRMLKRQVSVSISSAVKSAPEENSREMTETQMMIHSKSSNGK
Myeloid diff MLP: compounds promoting myeloid differentiation. ER-HoxA9 myeloid progenitors, lysozyme-GFP differentiation, flow cytometry. calls only at 10 µM. 360,000 tested, 1% active;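 active = normalized GFP-positive differentiation at or above the plate's own cutoff, the solvent-only control mean plus 3 SD; inconclusive = no clear call, values can overlap the other calls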;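 note: cells exposed to compound for four days before flow analysis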
Granule exo inh: blocks lytic granule exocytosis; 360,000 tested, 0.66% active; inhibition, % at 10 µM; TALL-104 LAMP-1 surface exposure, flow cytometry; cells stimulated with thapsigargin and PMA;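 active = inhibition above about 55%, limit read from the data; inconclusive = no clear call, values can overlap the other calls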
MC4R antag cAMP: human MC4R antagonism in cAMP assay; P32245; MC4R-expressing cells, MTII-stimulated cAMP, LANCE TR-FRET; inhibition, % at 6.5 µM; 360,000 tested, 0.48% active; AID 540295;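 active = inhibition above its plate's cutoff, the mean of tested wells on that plate plus 3 SD, cut at about 29% in these data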;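 note: 0% = Melanotan II alone and 100% = Melanotan II plus saturating MCL0020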
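system = U2OS cells with stable human MC4R expression | also added = Melanotan II challenge after compound preincubation | dosing = one concentration, 6.5 µM nominal | incubation = compound 30 min, challenge 1 h, detection 1 h | measured by = TR-FRET with Eu-cAMP and labeled anti-cAMP, 671 nm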
MC4R ag barr: agonists of human melanocortin 4 receptor (MC4R) beta-arrestin | activation, % at 8.9 µM | U2OS MC4R beta-arrestin complementation, luminescence; percent of melanotan II response, DMSO zero | P32245 | 360,000 tested, 0.98% active;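 active = activation above a per-plate cutoff, the mean activation of sample wells on that plate plus 3 SD, cut at about 8% in these data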
U2OS cAMP counter: U2OS forskolin cAMP inhibition counter-screen; inhibition, % at 6.5 µM; shares compounds with MC4R antag cAMP; parental U2OS, LANCE TR-FRET; 1,600 tested, 26% active;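 active = mean inhibition over triplicates above the low-control well mean plus 3 SD, set per campaign, cut at about 13% in these data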;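 note: signal is single emission at 671 nm which falls as cellular cAMP rises; 0% = forskolin-stimulated wells and 100% = buffer without forskolin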
MC4R cAMP antag: human MC4R cAMP antagonism confirmation. inhibition, % at 6.5 µM. shares compounds with MC4R antag cAMP. 1,600 tested, 27% active. MC4R-expressing cells, MTII-stimulated cAMP, TR-FRET; in the data active = inhibition above about 29%;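 note: 0% = agonist stimulated wells alone and 100% = agonist stimulated wells plus saturating reference antagonist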
An asterisk follows results filed as active; i = inactive; ? = inconclusive; . = not tested or not shown. In the library only some 3.7% were active in any assay of this set; here they are far more common.

SMILES | EBI2 antag | Myeloid diff MLP | Granule exo inh | MC4R antag cAMP | MC4R ag barr | U2OS cAMP counter | MC4R cAMP antag
COc1cc(/C=C2\C(=N)N3N=C(C)SC3=NC2=O)cc(Cl)c1OCCOc1ccc(NC(C)=O)cc1 | 2 | i | 6 | 30* | 0 | 6 | 1
COC(=O)c1cccc(NC(=O)CSc2nnc(COc3ccccc3)n2C)c1 | -5 | i | -1 | 3 | 0 | . | .
Cc1cc(N=O)c(C)cc1O | 7 | i | -6 | -8 | -1 | . | .
CCN(C(=O)COC(=O)/C=C/c1cnc2ccccc2n1)C1CCS(=O)(=O)C1 (centres undefined) | 5 | i | 10 | 29* | 1 | -5 | -2
COc1cccc(OCc2cc(C(=O)N3CCN(c4ccccc4OC)CC3)no2)c1 | 2 | ? | -2 | 15 | 3 | . | .
O=C(Nc1ccc(Cl)cc1)[C@@H]1[C@@H]2C(=O)N(c3ccc4ccccc4c3)C(=O)[C@@H]2[C@H]2C=CC=NN21 | -2 | i | 2 | 11 | 0 | . | .
CCC(C)[C@H](NC(=O)C1CC(=O)N(c2ccc3c(c2)OCO3)C1)C(=O)NC1CCCCC1 (some centres undefined) | -12 | i | -3 | 12 | 0 | . | .
COc1ccc(CN2CCC[C@]3(N[C@H](c4ccccc4)[C@@H]4C(=O)N(Cc5ccccc5)C(=O)[C@@H]43)C2=O)cc1 | 1 | i | -2 | 29* | 1 | -3 | -3
Cc1ccc(N/C=C(/C#N)c2ccsc2)cc1 | 28 | i | -1 | -3 | -1 | . | .
CCS(=O)(=O)c1ncc(Cl)c(C(=O)Nc2ccc(S(=O)(=O)N3CCC(C)CC3)cc2)n1 | 49* | . | 22 | 56* | -3 | 9 | 39*
CC(=O)c1cccc(NC(=S)NC(=O)c2ccccc2Cl)c1 | -9 | i | -9 | 30* | -1 | 2 | 7
COc1ccc([N+](=O)[O-])c(C=CC(=O)c2ccccn2)c1 | 15 | ? | -1 | 30* | 0 | -1 | 14
O=C(/C=C/c1ccco1)N1CCN(c2ccccc2)CC1 | 2 | i | 10 | 6 | -1 | . | .
Cc1ccc(NC(=S)NCCSc2ccc(Cl)cc2)cc1 | 17 | i | 5 | 5 | 0 | . | .
CC(C)C[C@H](NC(=O)c1nc[nH]c1C(=O)N1CCN(C(=O)OC(C)(C)C)CC1)C(=O)OCc1ccccc1 | -16 | i | -1 | 34* | -1 | 16* | 23
COc1cc(/C=C/C(=O)N2CCCN(C(=O)/C=C/c3cc(OC)c(OC)c(OC)c3)CC2)cc(OC)c1OC | 4 | i | -12 | 3 | 2 | . | .
Cc1cc2nccc(-c3ccc(Cl)c([N+](=O)[O-])c3)n2n1 | 7 | i | -4 | 41* | 1 | -11 | 29*
COc1cc(-c2nc3ccc4ccccc4c3c3c2CCC3)cc(OC)c1OC | 28 | i | 1 | 32* | 0 | -1 | 31*
CN(C)S(=O)(=O)c1ccc(Nc2ccc(-c3ccc4c(c3)OCCO4)nn2)cc1 | 30 | i | 0 | 9 | -1 | . | .
CCOC(=O)C(C)(C)N(Cc1cccc(C)c1)S(=O)(=O)c1ccc(Cl)c([N+](=O)[O-])c1 | 28 | i | -1 | 54* | 1 | 26* | 63*
CCOC(=O)CSc1nnc(-c2ccc(S(=O)(=O)NCc3cccs3)cc2)o1 | -11 | i | -3 | 39* | 4 | 15* | 42*
CCOC(=O)c1sc(NC(=O)c2ccc(S(=O)(=O)N3CCCCCC3)cc2)nc1-c1ccccc1 | -2 | i | 5 | 32* | -1 | -6 | 0
C=CC[C@@H](CC(=O)N(CCO)Cc1ccccc1)C(=O)NC[C@H](OC(=O)[C@@H](CC=C)Cc1ccc(F)cc1)c1ccccc1 | -4 | ? | -3 | 35* | 2 | 0 | 0
CCOC(=O)c1sc(N2N=C(C)/C(=C\c3ccc(OCC(=O)OC)cc3)C2=O)nc1C | 5 | i | -1 | 31* | -2 | 5 | 14
CC(C)(C)OC(=O)NCc1ccc(CNC(=O)c2nc[nH]c2C(=O)N2CCN(c3ccccc3)CC2)cc1 | 5 | i | 16 | 6 | 1 | . | .
SMILES | EBI2 antag | Myeloid diff MLP | Granule exo inh | MC4R antag cAMP | MC4R ag barr | U2OS cAMP counter | MC4R cAMP antag
CC(=O)Nc1sc2c(c1C(c1ccc(F)cc1)N1CCOCC1)CCCC2 (centres undefined) | 11 | i | 5 | 29* | 2 | 2 | 6
OCC[C@@H]1C[C@H](O)[C@@H](O)[C@@]2(OCc3cc(C(F)(F)F)ccc32)O1 | 1 | i | -1 | 9 | -2 | . | .
CCNC(=O)C1(C)CCN(Cc2ccc(C#N)cc2)C1 (centres undefined) | -7 | i | -1 | 4 | 1 | . | .
Cc1ccc(CN(C)C(=O)COC(=O)CSc2ccc(C(N)=O)cc2[N+](=O)[O-])cc1 | -4 | . | 9 | 38* | -5 | 14* | 35*
CCOC(=O)c1cnc2ccc(C)cc2c1Nc1ccc(N2CCOCC2)cc1 | 4 | i | 5 | 30* | 0 | 3 | 38*
CC(C)c1nnc(NC(=O)CCc2ccccc2)s1 | -3 | i | 8 | 7 | -1 | . | .
O=C(Nc1ccccn1)c1ccc(Br)s1 | -1 | i | 2 | 31* | 2 | 3 | 2
COc1ccc2c(c1)CCC1(C)CC(=O)C(Br)=C21 (centres undefined) | 9 | i | 3 | 40* | 0 | 34* | 53*
CCOC(=O)Cn1nnnc1CN(Cc1cccs1)Cc1cc2cc(C)ccc2[nH]c1=O | -1 | i | 0 | 31* | 2 | 9 | 10
COC(=O)c1sc(N2C(=O)C(O)=C(C(=O)c3ccc(C)o3)C2c2ccc(F)cc2)nc1C (centres undefined) | 15 | i | 31 | 33* | 1 | 17* | 22
COC(=O)c1cc2c(ccn2-c2ccc(F)cc2)n1CC(=O)OC(C)C | 32 | i | -2 | 31* | 0 | 4 | 2
COc1cc2c3c(c1)c(N=NC(N)=S)c(O)n3C(C)(C)C=C2C | 3 | i | -3 | -1 | 3 | . | .
CCn1nnnc1NCc1ccc(OCc2c(F)cccc2Cl)c(OC)c1 | -1 | i | -7 | 32* | 0 | -3 | 7
CN(C)c1ccc(NC(=O)/C=C/c2ccccc2Cl)cc1 | 17 | i | -3 | -10 | 0 | . | .
O=C(COC(=O)c1ccncc1)NCCCc1ccccc1 | 11 | i | 4 | 30* | 2 | 2 | 7
CCOC(=O)COc1ccccc1/C=C\[N+](=O)[O-] | -17 | ? | 43 | 29* | -5 | 37* | 44*
N#C/C(=C/c1ccc(OCc2ccc(C(=O)O)cc2)c(Br)c1)c1cccc(F)c1 | -1 | . | -2 | 34* | -2 | -3 | -14
